Reference: ChEMBL document CHEMBL1123211, “Correspondence analysis applied to steroid receptor binding” (J Med Chem, 1986)

Biological target: T1, Glucocorticoid receptor (Homo sapiens) (UniProt P04150)
T1 sequence (whole entry): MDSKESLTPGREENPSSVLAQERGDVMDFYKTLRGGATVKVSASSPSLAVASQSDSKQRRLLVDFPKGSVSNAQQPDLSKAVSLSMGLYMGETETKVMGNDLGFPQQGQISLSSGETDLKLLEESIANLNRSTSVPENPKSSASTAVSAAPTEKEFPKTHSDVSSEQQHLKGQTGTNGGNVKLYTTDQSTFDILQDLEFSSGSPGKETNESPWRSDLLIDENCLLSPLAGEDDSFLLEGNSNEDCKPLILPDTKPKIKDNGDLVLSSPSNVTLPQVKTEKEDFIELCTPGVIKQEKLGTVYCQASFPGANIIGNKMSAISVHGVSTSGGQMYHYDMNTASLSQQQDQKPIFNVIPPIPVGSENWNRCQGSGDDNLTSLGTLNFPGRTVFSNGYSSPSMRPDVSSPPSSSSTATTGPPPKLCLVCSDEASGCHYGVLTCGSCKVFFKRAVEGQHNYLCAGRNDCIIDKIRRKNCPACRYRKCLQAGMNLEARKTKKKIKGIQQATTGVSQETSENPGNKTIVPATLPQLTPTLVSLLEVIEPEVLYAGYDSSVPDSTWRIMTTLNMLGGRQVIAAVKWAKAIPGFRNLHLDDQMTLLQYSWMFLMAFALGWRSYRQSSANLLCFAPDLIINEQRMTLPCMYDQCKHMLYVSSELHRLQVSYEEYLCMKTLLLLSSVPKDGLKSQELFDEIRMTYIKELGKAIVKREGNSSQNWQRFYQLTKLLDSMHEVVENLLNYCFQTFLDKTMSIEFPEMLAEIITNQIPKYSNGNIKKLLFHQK
Assay: Relative binding affinity against glucocorticoid receptor
Outline: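 Competitive binding: each steroid incubated with receptor-containing cytosol and a radiolabelled marker selective for the receptor. Bound radioactivity separated by dextran-coated charcoal adsorption. The unlabelled radioligand standard curve used 9-10 concentrations; test steroids used 5-6. RBA = 100 × (radioligand conc for 50% displacement ÷ steroid conc for 50% displacement), with reference hormone set to 100. Mean of ≥3 experiments.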

SMILES	Relative binding affinity
CCC12C=CC3=C4CCC(=O)C=C4C[C@@H](C)C3C1CC[C@]2(C)O (stereo partly specified)	145
CC12CCC3C4CCC(=O)C=C4CCC3C1CC[C@@]21CCC(=O)O1 (stereo partly specified)	0.1
C#C[C@]1(O)CC[C@H]2[C@@H]3CCC4=CC(=O)CCC4=C3C=C[C@@]21CC	77
CCC12CCC3=C4CCC(=O)C=C4CCC3C1CC[C@@H]2O (stereo partly specified)	5.1
C[C@]12CC[C@H]3[C@@H](CCC4=CC(=O)CC[C@@H]43)[C@@H]1CC[C@@H]2O	0.5
C#C[C@]1(O)CCC2C3CCC4=CC(=O)CCC4=C3CCC21CC (stereo partly specified)	17
CC1CC2=C3C=CC4(C)C(CC[C@]4(C)O)C3CCC2=CC1=O (stereo partly specified)	1.5
CC12C=CC3=C4CC(=O)CC=C4CCC3C1CC[C@]2(C)O (stereo partly specified)	68
CC1(C)CC2C(=C3CCC(=O)C=C31)C=CC1(C)C2CC[C@]1(C)O (stereo partly specified)	1.2
CC(=O)[C@@]1(C)CCC2C3CCC4=CC(=O)CCC4C3CCC21C (stereo partly specified)	0.7
CC1=C2CCC3C(=C2CCC1=O)C=CC1(C)C3CC[C@]1(C)O (stereo partly specified)	0.5
CCCC12C=CC3=C4CCC(=O)C=C4CCC3C1CC[C@@H]2O (stereo partly specified)	6
C[C@]1(O)CC[C@H]2[C@@H]3CCC4=CC(=O)CCC4=C3C=C[C@@]21C (stereo in doubt; 39)	26
CC12C=CC3=C4CCC(=O)C=C4CCC3C1CC[C@@]21CCC(=O)O1 (stereo partly specified)	62
CC12C=CC3=C4CCC(=O)C=C4CCC3C1CC[C@@]21CCS(=O)O1 (stereo partly specified)	35
C#C[C@]1(O)CCC2C3CCC4=CC(=O)CCC4=C3CCC21CCC (stereo partly specified)	5.5
C[C@@H]1CC2=CC(=O)CCC2=C2C=CC3(C)C(CC[C@]3(C)O)C21 (stereo partly specified)	22
CC12CCC3=C4CCC(=O)C=C4CCC3C1CC[C@@]21CCS(=O)O1 (stereo partly specified)	23
C#C[C@]1(O)CCC2C3CCC4=CC(=O)CCC4C3CCC21CC (stereo partly specified)	14
CCC12C=CC3=C4CCC(=O)C=C4CCC3C1CC[C@]2(C)O (stereo partly specified)	155
CC(=O)[C@H]1CCC2C3CCC4=CC(=O)CCC4=C3CCC21C (stereo partly specified)	5.1
CCCC12CCC3=C4CCC(=O)C=C4CCC3C1CC[C@@H]2O (stereo partly specified)	1.9
CCC12C=CC3=C4CCC(=O)C=C4CCC3C1CC[C@@H]2O (stereo partly specified)	20

SMILES	Relative binding affinity
CC1(C)CC2=C3C=CC4(C)C(CC[C@]4(C)O)C3CCC2=CC1=O (stereo partly specified)	0.4
CC12CCC3=C4CCC(=O)C=C4CCC3C1CC[C@]2(C)O (stereo partly specified)	6
CC(=O)[C@H]1CCC2C3CCC4=CC(=O)CCC4=C3C=CC21C (stereo partly specified)	1.5
CCC12CCC3C4CCC(=O)C=C4CCC3C1CC[C@@H]2O (stereo partly specified)	2.1
CC12CCC3C4CCC(=O)C=C4CCC3C1CC[C@@]21CCS(=O)O1 (stereo partly specified)	0.4
CC12C=CC3=CCCCC3C1CC[C@]2(C)O (stereo partly specified)	38
C#C[C@]1(O)CC[C@H]2[C@@H]3CCC4=CC(=O)CCC4=C3C=C[C@@]21C	11
C[C@]12CCC3=C4CCC(=O)C=C4CC[C@H]3[C@@H]1CC[C@@H]2O	1.6
C[C@@H]1CC2=CC(=O)CC[C@@H]2[C@H]2CC[C@@]3(C)[C@@H](CC[C@]3(C)O)[C@@H]21	1.4
CC12C=CC3=C4CCC(=O)C=C4CCC3C1CCC2 (stereo unspecified)	0.5
C#C[C@]1(O)CCC2C3CCC4=CC(=O)CCC4=C3C=CC21CCC (stereo partly specified)	6.4
C[C@]1(O)CC[C@H]2[C@@H]3CCC4=CC(=O)CC[C@@H]4[C@H]3CC[C@@]21C	1.5
CC(=O)[C@@]1(C)CCC2C3CCC4=CC(=O)CCC4=C3CCC21C (stereo partly specified)	4.5
CC12C=CC3=C4CCC(=O)C=C4CCC3C1CCC2=O (stereo unspecified)	< 0.1
CC(=O)[C@H]1CC[C@H]2[C@@H]3CCC4=CC(=O)CC[C@@H]4[C@H]3CC[C@]12C	0.6
C#C[C@]1(O)CCC2C3CCC4=CC(=O)CCC4C3CCC21CCC (stereo partly specified)	9.8
CCCC12CCC3C4CCC(=O)C=C4CCC3C1CC[C@@H]2O (stereo partly specified)	2.1
C[C@@H]1CC2=CC(=O)CCC2=C2CCC3(C)C(CC[C@]3(C)O)C21 (stereo partly specified)	6.1
C[C@]1(O)CC[C@H]2[C@@H]3CCC4=CC(=O)CCC4=C3C=C[C@@]21C (stereo in doubt; 12)	26
CC(=O)[C@@]1(C)CCC2C3CCC4=CC(=O)CCC4=C3C=CC21C (stereo partly specified)	2.4
C#C[C@]1(O)CCC2C3CCC4=CC(=O)CCC4=C3CCC21C (stereo partly specified)	5.7
CC12CCC3=C4CCC(=O)C=C4CCC3C1CC[C@@]21CCC(=O)O1 (stereo partly specified)	17
CC12C=CC3=C4CCCC=C4CCC3C1CC[C@]2(C)O (stereo partly specified)	0.3
